Hits are enriched below; roughly 3.1% of the tested compounds scored in any of these assays.
MBD2 DNA inh = MBD2-methylated oligo binding inhibition; Q9UBB5; TR-FRET, MBD2 binding to methylated oligonucleotide; inhibition, % at 4.4 µM; actives 0.31% (n = 370,000); in the data active = inhibition above about 13%
UHRF1 MBD2 ctr = blocks human UHRF1 binding to methylated DNA | actives 0.75% (n = 370,000) | UHRF1 binding to methylated oligo, TR-FRET | AID 687016 | Q96T88 | inhibition, % at 4.4 µM;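 also: UHRF1 SRA domain binding a hemimethylated CpG hairpin DNA probe; 0% = median of test compound wells and 100% = reference inhibitor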
ATG4B inh = inhibitors of human ATG4B cysteine protease; Q9Y4P1; ATG4B cleavage of LC3-PLA2, NBD-HPC fluorescence, 1 h; inhibition, % at 8.33 µM; actives 0.51% (n = 340,000); in the data active = inhibition above about 40%
Target sequence (Q9Y4P1 whole entry, looked up): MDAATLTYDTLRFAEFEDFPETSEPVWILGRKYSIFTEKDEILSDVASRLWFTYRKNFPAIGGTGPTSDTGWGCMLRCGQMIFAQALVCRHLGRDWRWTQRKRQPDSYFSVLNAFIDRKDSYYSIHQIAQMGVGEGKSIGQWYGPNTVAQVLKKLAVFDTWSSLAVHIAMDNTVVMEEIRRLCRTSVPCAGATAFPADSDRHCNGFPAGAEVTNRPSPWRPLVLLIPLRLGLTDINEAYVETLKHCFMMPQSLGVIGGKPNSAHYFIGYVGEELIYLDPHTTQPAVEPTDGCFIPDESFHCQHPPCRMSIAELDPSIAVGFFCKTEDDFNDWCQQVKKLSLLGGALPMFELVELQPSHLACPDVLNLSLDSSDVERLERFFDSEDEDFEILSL
LEDGF integ inh = blocks HIV-1 LEDGF/p75-dependent DNA integration; TR-FRET IN-LEDGF/p75 DNA integration, Eu/Cy5; inhibition, % at 3.7 µM; actives 0.64% (n = 370,000); AID 743269;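 active = inhibition above the screen-wide mean plus 3 SD, cut at about 13% in these data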;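 also: signal is the Cy5 over europium emission ratio at 671 and 618 nm; 0% = plate median of compound wells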
rCAG binder = molecules binding r(CAG) RNA repeats. r(CAG) RNA repeat, TO-PRO-1 dye displacement fluorescence. inhibition, % at 3 µM. actives 1.3% (n = 370,000). AID 651821;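 active = inhibition above the plate cutoff, the mean of all test compounds on that plate plus 3 SD, cut at about 35% in these data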;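 also: 0% = DMSO alone and 100% = 100 µM mitoxantrone as full dye displacement; higher means more dye released from RNA so lower well fluorescence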
CSN inh = CSN deneddylation inhibition. Q92905. Purified CSN, SCF-Nedd8-OG deneddylation, fluorescence polarization. inhibition, % at 12.5 µM. actives 0.38% (n = 360,000). AID 651999;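 active = pattern-corrected inhibition above about 35%, with an unprinted fluorescence ratio check between 0.5 and 1.5, limit read from the data, passing the limit was not always enough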;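 also: 0% = enzyme with substrate and 100% = substrate without enzyme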
Target sequence (Q92905 whole entry, looked up, one chain of several): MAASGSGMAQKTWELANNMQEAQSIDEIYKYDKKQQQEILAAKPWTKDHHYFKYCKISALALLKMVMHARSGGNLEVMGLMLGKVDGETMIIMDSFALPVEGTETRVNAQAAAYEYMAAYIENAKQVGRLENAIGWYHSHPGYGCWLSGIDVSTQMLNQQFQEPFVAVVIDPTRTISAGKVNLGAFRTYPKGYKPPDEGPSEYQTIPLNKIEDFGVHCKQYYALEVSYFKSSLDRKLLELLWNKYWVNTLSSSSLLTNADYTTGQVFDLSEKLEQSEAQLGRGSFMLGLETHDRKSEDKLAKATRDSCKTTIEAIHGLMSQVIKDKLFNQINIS
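Assay system: Purified human Csn5 enzyme expressed in HEK293T cells | Amount: Enzyme 0.24 nM | Measured by: Fluorescence polarization readout | Medium: Tris/NaCl/DTT buffer, pH 7.5 | Compound dosing: One concentration, 12.5 µM, 0.25% DMSO | Times: 90 min incubation of compound, enzyme and substrate at room temperature | Control set: no-enzyme wells high, enzyme-with-substrate wells low | Read-out: % inhibition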
rCAG binder conf = r(CAG) RNA repeat binding, confirmation; shares compounds with rCAG binder; TO-PRO-1 dye displacement fluorescence; inhibition, % at 3 µM; actives 70% (n = 4,300); AID 652065;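 active = inhibition above a per-plate cutoff, the mean inhibition of sample wells plus 3 SD, cut at about 35% in these data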;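 also: loss of TO-PRO-1 fluorescence as compound displaces dye from 1x1 AA loop RNA; 0% = DMSO only wells and 100% = 100 µM mitoxantrone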
dCAG dye counter = counter-screen for rCAG RNA binders: DNA CAG dye complex inhibitors; shares compounds with rCAG binder; d(CAG) DNA oligo TO-PRO-1 dye displacement, fluorescence; inhibition, % at 3 µM; actives 94% (n = 4,300); AID 652068;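 active = inhibition above its plate's cutoff, the mean test-well inhibition plus 3 SD, cut at about 4.8% in these data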;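 also: 0% = DNA dye mix with DMSO and 100% = 100 µM mitoxantrone; hits displace the dye from DNA and so lower well fluorescence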
CSN5 deneddyl = Csn5 (human) deneddylation inhibition, single-concentration validation; shares compounds with CSN inh; Csn5 deneddylation of SCF-Nedd8OG, fluorescence polarization, 90 min; inhibition, % at 16.6 µM; actives 62% (n = 540); in the data active = inhibition above about 50%;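 also: 0% = DMSO with enzyme and 100% = no enzyme wells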
MMP-2 counter = blocks human MMP-2 in a CSN deneddylation counter-screen | actives 33% (n = 540) | recombinant MMP-2, FRET substrate fluorescence, 60 min | inhibition, % at 16.6 µM | shares compounds with CSN inh;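 active = corrected plate-normalized z-score of 5 or more, or -5 or less, or inhibition of 15% or more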;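 also: plate controls were DMSO wells with enzyme for no effect and buffer wells lacking MMP-2 for full effect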
Thrombin cntr = thrombin (bovine) inhibition, counter-screen for CSN hits | shares compounds with CSN inh | bovine thrombin cleavage of Ub4-pepOG, fluorescence polarization | inhibition, % at 16.6 µM | actives 49% (n = 540);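 active = inhibition at or above a set limit, with a fluorescence interference ratio between 0.5 and a set maximum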
UHRF1 ctr MBD2 = inhibits human UHRF1 binding to methylated oligonucleotide, MBD2 counter-screen | shares compounds with MBD2 DNA inh | TR-FRET | inhibition, % at 4.4 µM | actives 25% (n = 1,000) | AID 720530;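 also: UHRF1 SRA domain binding a labeled hemimethylated CpG hairpin DNA; 0% = vehicle only and 100% = reference inhibitor with vehicle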
MBD2 DBD conf = MBD2-DBD methyl-DNA binding inhibition, TR-FRET confirmation; inhibition, % at 4.4 µM; actives 26% (n = 1,000); TR-FRET MBD2-DBD binding to methylated oligonucleotide; AID 720531; shares compounds with MBD2 DNA inh; in the data active = inhibition above about 14%
IN multimer up = counter-screen for LEDGF/p75 integration inhibitors: HIV-1 integrase multimerization activators; actives 17% (n = 2,000); activation, % at 7.7 µM; AID 1053131; shares compounds with LEDGF integ inh; TR-FRET HIV-1 integrase multimerization, biochemical; in the data active = activation above about 8.9%
TR-FRET interf = TR-FRET optical interference, LEDGF/p75 integration counter-screen. AID 1053135. 2,000 tested, under 10 active. TR-FRET optical interference counterscreen, HIV-1 IN multimerization. inhibition, % at 7.7 µM. shares compounds with LEDGF integ inh;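 active = inhibition above the mean over all tested compounds plus 3 SD, which no compound reached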;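 also: 0% = integrase with antibodies and DMSO and 100% = antibodies without integrase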
LEDGF integ conf = LEDGF/p75-dependent HIV-1 integration inhibition, confirmation; shares compounds with LEDGF integ inh; TR-FRET LEDGF/p75-dependent HIV-1 integration, biochemical; inhibition, % at 3.7 µM; actives 36% (n = 2,000); in the data active = inhibition above about 14%
* marks the source's active call; other numbers are inactive results; . = not tested or not shown; ! = not active in a repeat. Rule as the data show it, unless noted: active = inhibition above about 21%; inactive = the rest.

SMILES	MBD2 DNA inh	UHRF1 MBD2 ctr	ATG4B inh	LEDGF integ inh	rCAG binder	CSN inh	CSN5 deneddyl	MMP-2 counter	Thrombin cntr	others
CCCCCN1C(=O)c2cc(OC)ccc2[C@@]2(C(=O)OCC)Cc3cc(Cl)ccc3[C@@H]12	4	-6	.	0	3	-1	.	.	.
O=C1NC(=O)N(Cc2ccc(F)cc2)C(=O)/C1=C\C=C\c1ccco1	-4	5	9	30*	52*	99*	73*	8	17*	rCAG binder conf=18;dCAG dye counter=7.6*;IN multimer up=3;TR-FRET interf=-11;LEDGF integ conf=20*
CN(C)[C@@H]1C(=O)C(C(N)=O)=C(O)[C@@]2(O)C(=O)C3=C(O)c4c(O)cccc4[C@@](C)(O)C3[C@H](O)C12 (stereo partly drawn)	19*	62*	12	42*	55*	37*!	89*	9	13	rCAG binder conf=21;dCAG dye counter=7.5*;UHRF1 ctr MBD2=9;MBD2 DBD conf=1;IN multimer up=15*;TR-FRET interf=-53;LEDGF integ conf=25*
C[C@H]1CNCCN1c1ccc(N2CC[C@H](O)C2)c(C#N)c1	-6	-3	.	2	2	.	.	.	.
Clc1cccc(N2Cc3cc(-c4ccccc4)ccc3-n3nncc3C2)c1	9	10	.	67*	9	69*	66*	14	25*
Cc1cc(N(CCCl)CCCl)ccc1C=Cc1ccncn1	-12	-39	-5	-5	-5	41*	53*	-23	37*
CCc1ccccc1N1C(=O)/C(=C/c2ccc(N3CCN(C)CC3)o2)C(=O)NC1=S	-3	6	3	17*	50*	128*	12	-1	77*	rCAG binder conf=48*;dCAG dye counter=24*;IN multimer up=2;TR-FRET interf=-8;LEDGF integ conf=14*
CCc1ccc(N2C(=O)NC(=O)/C(=C\C=C\c3ccco3)C2=O)cc1	1	10	6	35*	45*	86*	41	3	11	rCAG binder conf=19;dCAG dye counter=9.3*;IN multimer up=0;TR-FRET interf=-1;LEDGF integ conf=40*
O=C(O)C(Br)Br	4	1	.	-3	2	.	.	.	.
O=[N+]([O-])c1ccc(N2CCOCC2)c2c1no[n+]2[O-]	-17	-17	.	14*	1	-7	.	.	.	IN multimer up=2;TR-FRET interf=-6;LEDGF integ conf=12
COc1ccc(C[C@@H]2c3cc(O)c(OC)cc3CCN2C)cc1O	0	-2	3	0	0	0	.	.	.
COCCNC(=O)c1c(NC(=O)c2ccco2)n(Cc2ccccc2)c2nc3ccccc3nc12	-8	-7	.	-2	9	2	.	.	.
COc1ccc(-c2ccc3c(c2)CN(CC(C)C)Cc2cnnn2-3)cc1	-6	1	.	3	5	5	.	.	.
C[C@@H]1CNCCN1c1ccc(N2CC[C@H](O)C2)c(C#N)c1	-2	-4	.	-5	2	.	.	.	.
CCCCn1c(NS(=O)(=O)c2ccccc2)c(C(=O)OCC)c2nc3ccccc3nc21	7	12	21	31*	33	63*	103*	7	-32	IN multimer up=0;TR-FRET interf=-1;LEDGF integ conf=66*
COc1ccccc1N	-4	2	.	0	2	.	.	.	.
CC(C)n1c(=O)c(C=Nc2ccc(S(N)(=O)=O)cc2)c(O)n(Cc2ccco2)c1=O	7	8	-13	17*	35*	5	.	.	.	rCAG binder conf=20;dCAG dye counter=9.8*;IN multimer up=0;TR-FRET interf=1;LEDGF integ conf=5
COC(=O)C1C(c2ccc(Cl)cc2)CC2CCC1N2C (stereo not drawn)	-3	0	.	5	3	.	.	.	.
C=CC1C[N+]2(C)CCC1CC2C(O)c1ccnc2ccccc12 (stereo not drawn)	-2	0	.	-1	-2	.	.	.	.
COc1cc(O)c2c(c1)/C=C/C[C@H](O)[C@H](O)C(=O)CCC[C@H](C)OC2=O	0	0	.	-3	1	-7	.	.	.
NN=C1C(Cl)=C(Cl)C(Cl)=C1Cl	13	40*	.	22*	14	46	.	.	.	IN multimer up=-1;TR-FRET interf=5;LEDGF integ conf=3
Cc1cc(/C=C2\C(=O)NC(=O)N(c3ccccc3F)C2=O)c(C)n1-c1cc(C(=O)O)cc(C(=O)O)c1	9	52*	-5	40*	5	23	.	.	.	IN multimer up=14*;TR-FRET interf=-72;LEDGF integ conf=39*
Cn1c(O)c(/C=C/C=Nc2ccccc2)c(=O)n(C)c1=S	-2	1	9	1	-32	75*	.	-100*	-1
CCN(CC)c1ccc(/C=C2\C(=O)NC(=O)N(Cc3ccco3)C2=O)cc1	8	66*	-5	71*	24	54*	85*	-6	9	IN multimer up=-1;TR-FRET interf=3;LEDGF integ conf=54*
O=C1NC(=O)N(c2ccc3c(c2)OCO3)C(=O)/C1=C\c1ccc(N2CCCCC2)o1	-3	7	-3	-4	-31	89*	138*	-26	54

Screening results from PubChem BioAssay.
